Assays:
[1] = Antagonist activity at NPS Asn107 mutant receptor expressed in RD-HGA16 cells assessed by calcium mobilization by FlexStation assay; assay type: functional
Outline: (§1)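 Cells loaded with calcium3 dye for 1 h; calcium mobilization read on FlexStation. Compounds tested separately for intrinsic activity and for inhibition of NPS. Ke from an 8-point half-log NPS concentration-response run with and without one compound concentration, at least two concentrations giving at least four-fold rightward EC50 shift; Ke = [L]/(DR-1). Mean ± SE, at least three independent experiments.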

[2] = Antagonist activity at NPS Ile107 mutant receptor expressed in RD-HGA16 cells assessed by calcium mobilization by FlexStation assay; assay type: functional; outline: as §1
RD-HGA16 = assay: Ratio of Ke for NPS Asn107 mutant receptor to Ke for NPS Ile107 mutant receptor expressed in RD-HGA16 cells; assay type: cell-based
[3] = Antagonist activity at NPS Ile107 mutant receptor expressed in RD-HGA16 cells; assay type: functional; outline: as §1
[4] = Antagonist activity at NPS Asn107 mutant receptor expressed in RD-HGA16 cells; assay type: functional; outline: as §1

Structure (SMILES)	Ke [1]	Ke [2]	Ratio Ke (RD-HGA16)	Kb [3]	Kb [4]	Kb ([1]; RD-HGA16)	Kb ([2]; RD-HGA16)
O=C(NCCCc1ccccc1)N1CCN2C(=O)OC(c3ccccc3)(c3ccccc3)C2C1 (stereo unspecified)	417 nM	309 nM	1.3	–	–	–	–
O=C(NCc1ccccc1)N1CCN2C(=O)OC(c3ccccc3)(c3ccccc3)C2C1 (stereo unspecified)	47 nM	9.9 nM	4.8	32.6 nM	21.7 nM	–	–
CN(Cc1ccc(F)cc1)C(=O)N1CCN2C(=O)OC(c3ccccc3)(c3ccccc3)C2C1 (stereo unspecified)	588 nM	214 nM	2.8	–	–	–	–
O=C(NCCCCc1ccccc1)N1CCN2C(=O)OC(c3ccccc3)(c3ccccc3)C2C1 (stereo unspecified)	437 nM	537 nM	0.8	–	–	–	–
CCOC(=O)CNC(=O)N1CCN2C(=O)OC(c3ccccc3)(c3ccccc3)C2C1 (stereo unspecified)	1260 nM	726 nM	1.7	–	–	–	–
O=C(NCc1ccc(F)cc1)N1CCN2C(=O)OC(c3ccccc3)(c3ccccc3)C2C1 (stereo unspecified)	52 nM	13.7 nM	3.8	27.9 nM	16.9 nM	16.9 nM	27.9 nM
O=C(OCc1ccccc1)N1CCN2C(=O)OC(c3ccccc3)(c3ccccc3)C2C1 (stereo unspecified)	353 nM	354 nM	1	–	–	–	–
O=C(O)CNC(=O)N1CCN2C(=O)OC(c3ccccc3)(c3ccccc3)C2C1 (stereo unspecified)	> 4000 nM	> 4000 nM	–	–	–	–	–
O=C(NCCc1ccc(F)cc1)N1CCN2C(=O)OC(c3ccccc3)(c3ccccc3)C2C1 (stereo unspecified)	326 nM	321 nM	1	–	–	–	–
O=C(NCCN1CCCCC1)N1CCN2C(=O)OC(c3ccccc3)(c3ccccc3)C2C1 (stereo unspecified)	490 nM	109 nM	4.5	–	–	–	–
O=C1OC(c2ccccc2)(c2ccccc2)C2CN(C(=S)NCCN3CCCCC3)CCN12 (stereo unspecified)	354 nM	280 nM	1.3	–	–	–	–
O=C1OC(c2ccccc2)(c2ccccc2)C2CN(C(=S)NCCN3CCOCC3)CCN12 (stereo unspecified)	2560 nM	3760 nM	0.7	–	–	–	–
N[C@H](Cc1ccccc1)C(=O)N1CCN2C(=O)OC(c3ccccc3)(c3ccccc3)C2C1 (stereo partly specified)	4640 nM	911 nM	5.1	–	–	–	–
O=C1OC(c2ccccc2)(c2ccccc2)C2CN(CCCCc3ccc(F)cc3)CCN12 (stereo unspecified)	1100 nM	1110 nM	1	–	–	–	–
O=C(CCc1ccc(F)cc1)N1CCN2C(=O)OC(c3ccccc3)(c3ccccc3)C2C1 (stereo unspecified)	460 nM	339 nM	1.4	–	–	–	–
O=C(COc1ccc(F)cc1)N1CCN2C(=O)OC(c3ccccc3)(c3ccccc3)C2C1 (stereo unspecified)	267 nM	244 nM	1.1	–	–	–	–
C[C@@H](NC(=O)N1CCN2C(=O)OC(c3ccccc3)(c3ccccc3)C2C1)c1ccccc1 (stereo partly specified)	229 nM	317 nM	0.7	–	–	–	–
O=C(NCCc1ccc2c(c1)OCO2)N1CCN2C(=O)OC(c3ccccc3)(c3ccccc3)C2C1 (stereo unspecified)	690 nM	567 nM	1.2	–	–	–	–
CN1CCN2C(=O)OC(c3ccccc3)(c3ccccc3)C2C1 (stereo unspecified)	> 4000 nM	> 4000 nM	–	–	–	–	–
